Data as given in ChEMBL document CHEMBL1124580, “Opioid agonist and antagonist activities of peripherally selective derivatives of naltrexamine and oxymorphamine” (J Med Chem, 1989).
pIC50: −log10 of the molar value.

What was measured:
Cavia porcellus [1] = species on record: Cavia porcellus; experiment: Maximum percent inhibition of electrically stimulated twitch in guinea pig ileal longitudinal muscle(GPI) preparation; type: functional; conditions: Muscle tissue
Method in brief: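 Guinea pig ileal longitudinal muscle, electrically stimulated. Maximum percent inhibition of the twitch determined at 1 μM. Values are means ± SE, with number of experiments.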

Cavia porcellus [2] = species on record: Cavia porcellus; experiment: Antagonistic activity against morphine in guinea pig ileal longitudinal muscle(GPI) preparation; type: functional, Muscle tissue
Method in brief: (§1)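 Guinea pig ileal longitudinal muscle, electrically stimulated twitch. Antagonism measured against morphine. Ke = [antagonist]/(IC50 ratio − 1); the IC50 ratio is morphine IC50 with antagonist over its control IC50 in the same preparation. Values are means ± SE, with number of experiments.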

Mus musculus [3] = experiment: Peak antinociceptive potency of compound, 60 min after peroral administration into mice; type: functional; conditions: po, 1 h
Method in brief: (§2)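 Male Swiss–Webster mice, tail-flick antinociception. Compounds given icv, iv or po, with ED50 taken at peak effect. Some ED50s were estimated from two dose levels. Where drug was insufficient, an approximate range was based on one dose level.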

Mus musculus [4] = experiment: Peak antinociceptive potency of compound, 40 min after intravenous administration into mice; type: functional; method in brief: as §2
Mus musculus [5] = experiment: Peak antinociceptive potency of compound, 40 min after intracerebro ventricular administration nto mice; type: functional; method in brief: as §2
[6] = (§3) Potency against opioid receptor relative to morphine; type: functional
Method in brief: (§4)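 Guinea pig ileal longitudinal muscle, electrically stimulated twitch. Agonist potency taken as IC50 for twitch inhibition and as potency ratio relative to morphine (morphine = 1). Values are means ± SE, with number of experiments.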

[7] = target: T1, Opioid receptors; mu/kappa/delta (Homo sapiens, UniProt P41145+P41143+P35372); experiment: Opioid receptor agonistic potency in guinea pig ileal longitudinal muscle(GPI) preparation; type: functional, Cavia porcellus; conditions: target entry is the homologue from another species; method in brief: as §4
T1 sequence (P35372 whole entry, looked up): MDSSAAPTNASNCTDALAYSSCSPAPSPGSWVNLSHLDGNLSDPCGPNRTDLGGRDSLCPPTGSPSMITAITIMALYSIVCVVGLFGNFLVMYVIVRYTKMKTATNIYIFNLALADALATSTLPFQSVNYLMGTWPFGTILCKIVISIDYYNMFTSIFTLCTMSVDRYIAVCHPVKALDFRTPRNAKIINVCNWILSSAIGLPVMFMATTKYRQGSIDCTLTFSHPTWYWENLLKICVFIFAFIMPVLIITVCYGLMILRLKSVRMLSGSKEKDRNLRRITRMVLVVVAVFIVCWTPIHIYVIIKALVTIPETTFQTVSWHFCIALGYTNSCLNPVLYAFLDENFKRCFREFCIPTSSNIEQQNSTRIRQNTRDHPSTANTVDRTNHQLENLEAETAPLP
T1 sequence (P41143 whole entry, looked up): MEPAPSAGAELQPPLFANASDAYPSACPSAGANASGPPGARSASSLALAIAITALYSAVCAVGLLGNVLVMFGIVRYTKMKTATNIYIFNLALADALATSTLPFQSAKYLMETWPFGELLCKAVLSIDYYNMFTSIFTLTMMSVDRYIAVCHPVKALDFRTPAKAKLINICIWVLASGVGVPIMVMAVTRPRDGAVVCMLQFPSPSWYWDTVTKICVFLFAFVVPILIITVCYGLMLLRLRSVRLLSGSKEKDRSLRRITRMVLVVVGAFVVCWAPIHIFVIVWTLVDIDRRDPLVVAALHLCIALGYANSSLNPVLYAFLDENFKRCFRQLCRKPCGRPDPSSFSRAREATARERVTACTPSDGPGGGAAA
T1 sequence (P41145 whole entry, looked up): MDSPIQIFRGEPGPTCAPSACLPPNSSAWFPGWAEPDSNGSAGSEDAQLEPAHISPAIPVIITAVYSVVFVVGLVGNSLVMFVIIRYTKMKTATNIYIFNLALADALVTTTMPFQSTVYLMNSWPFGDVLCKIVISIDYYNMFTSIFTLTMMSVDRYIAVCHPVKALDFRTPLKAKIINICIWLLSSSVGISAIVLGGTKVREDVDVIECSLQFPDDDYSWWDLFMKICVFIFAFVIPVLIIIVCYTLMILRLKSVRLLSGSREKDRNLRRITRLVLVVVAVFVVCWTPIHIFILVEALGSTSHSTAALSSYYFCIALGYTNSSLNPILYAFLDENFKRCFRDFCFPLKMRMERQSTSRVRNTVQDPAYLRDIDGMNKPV

Mus musculus [8] = experiment: Antagonistic potency, 60 min after intracerebro ventricular administration of compound (0.01n mol), in mice (tail flick assay); type: functional; conditions: central, 1 h
Method in brief: (§5)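 Male Swiss–Webster mice, tail-flick antinociception. Morphine given sc and tested 30 min after injection. Antagonist given icv (0.01 nmol), iv (18.3 μmol/kg) or po (91.7 μmol/kg), timed so both drugs were at peak (antagonist peaks 60, 90 and 120 min).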

Mus musculus [9] = experiment: Dose required to produce equivalent antagonism of morphine activity after peroral administration of compound; type: functional
Method in brief: (§6)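 Mouse tail-flick assay against sc morphine. Antagonist dosed icv, iv or po. Equiactive dose calculated as the dose required to double the morphine ED50, [dose/(DR − 1)]. icv doses were also expressed per kg body weight.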

[10] = Antagonistic potency, 120 min after […] administration of compound (91.7 u mol/kg), in mice (tail flick assay); type: functional; method in brief: as §5
Mus musculus [11] = experiment: Peak effect of agonistic potency 10 min after intracerebro ventricular administration, in mice (acetic acid writhing assay); type: functional
Method in brief: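 Mouse acetic acid writhing assay. Compound given icv or po. […] Expressed as nmol/mouse (icv) or […] (po).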

[12] = Antagonistic potency,60 min after intracerebro ventricular administration of compound ([…]), in mice (tail flick assay); type: functional; method in brief: as §5
Cavia porcellus [13] = species on record: Cavia porcellus; experiment: Antagonistic activity against morphine in guinea pig ileal longitudinal muscle(GPI) preparation; Agonism was too strong to test for antagonism; type: functional; conditions: Muscle tissue, filed as agonist; method in brief: as §1
Mus musculus [14] = experiment: Antagonistic potency, 120 min after […] administration of compound (91.7u mol/kg), in mice (tail flick assay); type: functional; conditions: 2 h; method in brief: as §5
[15] = Antagonistic potency, 90 min after intravenous administration of compound (18.3 u mol/kg), in mice (tail flick assay); type: functional; method in brief: as §5
Mus musculus [16] = experiment: Antagonistic potency, 90 min after […] administration of compound (18.3 u mol/kg), in mice (tail flick assay); type: functional; conditions: 1.5 h; method in brief: as §5
Mus musculus [17] = experiment: Dose required to produce equivalent antagonism of morphine activity after intravenous administration of compound; type: functional; method in brief: as §6
Mus musculus [18] = experiment: Peak antinociceptive potency of compound, 20 min after intracerebro ventricular administration into mice; type: functional; method in brief: as §2
Mus musculus [19] = experiment: Peak antinociceptive potency of compound, 20 min after intravenous administration into mice; type: functional; method in brief: as §2
Mus musculus [20] = experiment: Peak antinociceptive potency of compound, 40 min after intracerebro ventricular administration into mice; type: functional; method in brief: as §2
[21] = target: T1, Opioid receptors; mu/kappa/delta; experiment: as §3; type: functional; conditions: Cavia porcellus; method in brief: as §4

With O=C(O)/C=C/C(=O)NC1CC[C@@]2(O)[C@H]3Cc4ccc(O)c5c4[C@@]2(CCN3CC2CC2)[C@H]1O5 (some centres not stated) as the molecule, how does the pIC50 (Cavia porcellus [1]) read?
The pIC50 was 8.22.

What about the Ke (Cavia porcellus [2]) of the same molecule?
The Ke was 8.4 nM.

With O=C(O)COCC(=O)NC1CC[C@@]2(O)[C@H]3Cc4ccc(O)c5c4[C@@]2(CCN3CC2CC2)[C@H]1O5 (some centres not stated) as the molecule, how does the pIC50 (Cavia porcellus [1]) read?
Its pIC50 is 7.42.

And the Ke (Cavia porcellus [2])?
The Ke was 6.2 nM.

Which ED50 (Mus musculus [3]) does the source give for CN1CC[C@]23c4c5ccc(O)c4O[C@H]2C(NC(=O)CCC(=O)O)CC[C@@]3(O)[C@H]1C5 (some centres not stated) here?
Its ED50 is 30.3 µmol/kg.

What about the ED50 (Mus musculus [4]) of the same molecule?
Its ED50 is 9.8 µmol/kg.

What about the ED50 (Mus musculus [5]) of the same molecule?
The ED50 was 0.27 nM mouse-1.

And the Ratio [6]?
The Ratio was 1.6.

And the IC50 [7]?
The IC50 was 144 nM.

What does the source list for NC(CC(=O)O)C(=O)NC1CC[C@@]2(O)[C@H]3Cc4ccc(O)c5c4[C@@]2(CCN3CC2CC2)[C@H]1O5 (some centres not stated)?
ED50 (Mus musculus [8]): 58 µmol/kg; Dose (Mus musculus [9]): 45.85 µM/kg; Dose ratio [10]: 3; pIC50 (Cavia porcellus [1]): 8.13; ED50 (Mus musculus [11]): 0.024 nM mouse-1; Dose ratio [12]: 4.2; Ke (Cavia porcellus [13]): Agonism was too strong to test for antagonism; ED50 (Mus musculus [14]): 41.4 µmol/kg; Dose ratio [15]: 12.2; ED50 (Mus musculus [16]): 168 µmol/kg; Dose (Mus musculus [17]): 1.63 µM/kg

Which ED50 (Mus musculus [4]) does the source give for CN1CC[C@]23c4c5ccc(O)c4O[C@H]2C(NC(=O)C(N)CC(=O)O)CC[C@@]3(O)[C@H]1C5 (some centres not stated) here?
Its ED50 is less than 20 µmol/kg.

And the ED50 (Mus musculus [18])?
Its ED50 is 1110.44 nM mouse-1.

And the Ratio [6]?
The Ratio was 6.1.

And the IC50 [7]?
Its IC50 is 31 nM.

Which results are given for CN1CC[C@]23c4c5ccc(O)c4O[C@H]2C(NC(=O)/C=C\C(=O)O)CC[C@@]3(O)[C@H]1C5 (some centres not stated)?
ED50 (Mus musculus [3]): 20 µmol/kg; ED50 (Mus musculus [19]): 11 µmol/kg; ED50 (Mus musculus [18]): 0.17 nM mouse-1; Ratio [6]: 2.6; IC50 [7]: 39 nM

What does the source list for O=C(O)CCC(=O)NC1CC[C@@]2(O)[C@H]3Cc4ccc(O)c5c4[C@@]2(CCN3CC2CC2)[C@H]1O5 (some centres not stated)?
pIC50 (Cavia porcellus [1]): 7.25; Ke (Cavia porcellus [2]): 24.8 nM

With O=C(O)CNC1CC[C@@]2(O)[C@H]3Cc4ccc(O)c5c4[C@@]2(CCN3CC2CC2)[C@H]1O5 (some centres not stated) as the molecule, how does the pIC50 (Cavia porcellus [1]) read?
The pIC50 was 7.43.

What about the Ke (Cavia porcellus [2]) of the same molecule?
The Ke was 24.4 nM.

Which ED50 (Mus musculus [3]) does the source give for CN1CC[C@]23c4c5ccc(O)c4O[C@H]2C(NC(=O)COCC(=O)O)CC[C@@]3(O)[C@H]1C5 (some centres not stated) here?
The ED50 was greater than 25 µmol/kg.

And the ED50 (Mus musculus [4])?
The ED50 was less than 20 µmol/kg.

What about the ED50 (Mus musculus [20]) of the same molecule?
Its ED50 is 0.25 nM mouse-1.

And the Ratio [21]?
Its Ratio is 3.1.

And the IC50 [7]?
Its IC50 is 27 nM.

Which Ratio [6] does the source give for CN1CC[C@]23c4c5ccc(O)c4O[C@H]2C(NC(=O)/C=C/C(=O)O)CC[C@@]3(O)[C@H]1C5 (some centres not stated) here?
Its Ratio is 1.5.

What about the IC50 [7] of the same molecule?
The IC50 was 130 nM.

What does the source list for O=C(O)CCCC(=O)NC1CC[C@@]2(O)[C@H]3Cc4ccc(O)c5c4[C@@]2(CCN3CC2CC2)[C@H]1O5 (some centres not stated)?
pIC50 (Cavia porcellus [1]): 7.39; Ke (Cavia porcellus [2]): 28 nM
